Data reported in ChEMBL document CHEMBL3632499, “Synthesis and Antiproliferative Activity Evaluation of the Disulfide-Containing Cyclic Peptide Thiochondrilline C and Derivatives” (J Nat Prod, 2015).
Values after ≈ are worked out from the molar mass of the structure shown.

Key:
[1] = Apparent permeability of the compound from apical to basolateral side in human Caco2 cells; assay type: ADME, cell-based; details: Caco-2
[2] = Aqueous solubility of the compound; assay type: physicochemical; details: buffer
NCI-H226 = experiment: Antiproliferative activity against human NCI-H226 cells; assay type: functional
Procedure, shortened: (§1)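 Profiled in the National Cancer Institute 60 cancer cell line screen. Reported GI50 is the concentration giving 50% growth inhibition, TGI the concentration giving total growth inhibition, and LC50 the concentration giving 50% net cell killing. Values are averages ± SEM from two independent determinations.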

SN12C = experiment: Antiproliferative activity against human SN12C cells; assay type: functional; procedure, shortened: as §1
HCT-116 = experiment: Antiproliferative activity against human HCT116 cells; assay type: functional; procedure, shortened: as §1
OVCAR-5 = experiment: Antiproliferative activity against human OVCAR5 cells; assay type: functional; procedure, shortened: as §1
CAKI-1 = experiment: Antiproliferative activity against human Caki1 cells; assay type: functional; procedure, shortened: as §1
[3] = Antiproliferative activity against human SF539 cells; assay type: functional; procedure, shortened: as §1
SW-620 = experiment: Antiproliferative activity against human SW620 cells; assay type: functional
Procedure, shortened: (§2)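 Run in the National Cancer Institute 60 cancer cell line panel. Read-outs: GI50, the concentration causing 50% growth inhibition; TGI, the concentration causing total growth inhibition; LC50, the concentration causing 50% net cell killing. Values are averages ± SEM from two independent determinations.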

A549 = experiment: Antiproliferative activity against human A549/ATCC cells; assay type: functional; procedure, shortened: as §1
[4] = Antiproliferative activity against human RPMI8226 cells; assay type: functional; procedure, shortened: as §1
CCRF-CEM = experiment: Antiproliferative activity against human CCRF-CEM cells; assay type: functional; procedure, shortened: as §1
Malme-3M = experiment: Antiproliferative activity against human MALME-3M cells; assay type: functional; procedure, shortened: as §1
SK-MEL-2 = experiment: Antiproliferative activity against human SK-MEL-2 cells; assay type: functional; procedure, shortened: as §1
T47D = experiment: Antiproliferative activity against human T47D cells; assay type: functional; procedure, shortened: as §2
OVCAR-3 = experiment: Antiproliferative activity against human OVCAR3 cells; assay type: functional; procedure, shortened: as §1
[5] = Antiproliferative activity against human HCC2998 cells; assay type: functional; procedure, shortened: as §1
[6] = Antiproliferative activity against human LOXIMVI cells; assay type: functional; details: LOX IMVI; procedure, shortened: as §1
[7] = Antiproliferative activity against human BT549 cells; assay type: functional; procedure, shortened: as §1
[8] = Half life in mouse liver microsomes; assay type: ADME
NCI-H322M = experiment: Antiproliferative activity against human NCI-H322M cells; assay type: functional; procedure, shortened: as §1
[9] = Antiproliferative activity against human RXF393 cells; assay type: functional; procedure, shortened: as §1
[10] = Antiproliferative activity against human NCI-ADR-RES cells; assay type: functional; procedure, shortened: as §1
SK-OV-3 = experiment: Antiproliferative activity against human SKOV3 cells; assay type: functional; procedure, shortened: as §1
ACHN = experiment: Antiproliferative activity against human ACHN cells; assay type: functional; procedure, shortened: as §1
[11] = Antiproliferative activity against human Hs 578T cells; assay type: functional; procedure, shortened: as §1
[12] = Apparent permeability of the compound from basolateral to apical side in human Caco2 cells; assay type: ADME, cell-based; details: Caco-2
NCI-H23 = experiment: Antiproliferative activity against human NCI-H23 cells; assay type: functional; procedure, shortened: as §1
[13] = Antiproliferative activity against human SF295 cells; assay type: functional; procedure, shortened: as §1
KM12 = experiment: Antiproliferative activity against human KM12 cells; assay type: functional; procedure, shortened: as §1
HT-29 = experiment: Antiproliferative activity against human HT-29 cells; assay type: functional; procedure, shortened: as §1
U-251 = experiment: Antiproliferative activity against human U251 cells; assay type: functional; procedure, shortened: as §2
[14] = Antiproliferative activity against human MOLT4 cells; assay type: functional; procedure, shortened: as §1
MDA-MB-231 = experiment: Antiproliferative activity against human MDA-MB-231 cells; assay type: functional; procedure, shortened: as §1
HCT-15 = experiment: Antiproliferative activity against human HCT15 cells; assay type: functional; procedure, shortened: as §1
DU-145 = experiment: Antiproliferative activity against human DU145 cells; assay type: functional; procedure, shortened: as §1
MDA-MB-435 = experiment: Antiproliferative activity against human MDA-MB-435 cells; assay type: functional; procedure, shortened: as §1
HL-60(TB) = experiment: Antiproliferative activity against human HL-60(TB) cells; assay type: functional
Procedure, shortened: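 Tested in the NCI 60 human cancer cell line panel. GI50 is the concentration giving 50% growth inhibition; TGI (total growth inhibition) and LC50 (50% net cell killing) were also derived. Values are the mean ± SEM of two independent determinations.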

[15] = Antiproliferative activity against human COLO205 cells; assay type: functional; procedure, shortened: as §1
UACC-62 = experiment: Antiproliferative activity against human UACC62 cells; assay type: functional; procedure, shortened: as §2
[16] = read-out: LC50 (the source's name)

C[C@H](NC(=O)[C@@H]1CSSC[C@@H](NC(=O)c2nc3ccccc3cc2O)C(=O)NCC(=O)N1C)c1ccccc1
Papp A→B [1]: 0.011 ×10⁻⁶ cm/s
solubility [2]: 4.5 µg/mL (≈ 7.93 µM)
GI50 (NCI-H226): 8.9 µM
TGI (NCI-H226): 17.4 µM
CC50 (NCI-H226; [16]): 34.2 µM
GI50 (SN12C): 5.6 µM
TGI (SN12C): 14.1 µM
CC50 (SN12C; [16]): 35.4 µM
GI50 (HCT-116): 1.8 µM
TGI (HCT-116): 6 µM
CC50 (HCT-116; [16]): 18.3 µM
GI50 (OVCAR-5): 5.2 µM
TGI (OVCAR-5): 12.6 µM
CC50 (OVCAR-5; [16]): 29.6 µM
GI50 (CAKI-1): 7.3 µM
TGI (CAKI-1): 18.5 µM
CC50 (CAKI-1; [16]): 47.4 µM
GI50 ([3]; SF-539): 2 µM
TGI ([3]; SF-539): 9.4 µM
CC50 ([3]; SF-539, read-out: LC50 (the source's name)): 27.3 µM
GI50 (SW-620): 1.9 µM
TGI (SW-620): 6.3 µM
CC50 (SW-620; [16]): 33.2 µM
GI50 (A549): 7.1 µM
TGI (A549): 15.7 µM
CC50 (A549; [16]): 35.3 µM
GI50 ([4]; RPMI-8226): 5.7 µM
TGI ([4]; RPMI-8226): 21.6 µM
CC50 ([4]; RPMI-8226, read-out: LC50 (the source's name)): > 50 µM
GI50 (CCRF-CEM): 1.9 µM
TGI (CCRF-CEM): 10.5 µM
CC50 (CCRF-CEM; [16]): > 50 µM
GI50 (Malme-3M): 6.1 µM
TGI (Malme-3M): 14 µM
CC50 (Malme-3M; [16]): 32.3 µM
GI50 (SK-MEL-2): 2.6 µM
TGI (SK-MEL-2): 10.1 µM
CC50 (SK-MEL-2; [16]): 27.1 µM
GI50 (T47D): 1.1 µM
TGI (T47D): 3.8 µM
CC50 (T47D; [16]): 24.8 µM
GI50 (OVCAR-3): 0.6 µM
TGI (OVCAR-3): 1.4 µM
CC50 (OVCAR-3; [16]): 3.1 µM
GI50 ([5]; HCC 2998): 7.9 µM
TGI ([5]; HCC 2998): 17.9 µM
CC50 ([5]; HCC 2998, read-out: LC50 (the source's name)): > 50 µM
GI50 [6]: 0.7 µM
TGI [6]: 1.5 µM
CC50 [6, 16]: 3.6 µM
GI50 ([7]; BT-549): 6.9 µM
TGI ([7]; BT-549): 16.1 µM
CC50 ([7]; BT-549, read-out: LC50 (the source's name)): 37.6 µM
half-life [8]: 27 min
GI50 (NCI-H322M): 7.1 µM
TGI (NCI-H322M): 20.1 µM
CC50 (NCI-H322M; [16]): > 50 µM
GI50 ([9]; RXF 393): 1.3 µM
TGI ([9]; RXF 393): 3.1 µM
CC50 ([9]; RXF 393, read-out: LC50 (the source's name)): 13 µM
GI50 [10]: 11 µM
TGI [10]: > 50 µM
CC50 [10, 16]: > 50 µM
GI50 (SK-OV-3): 5.8 µM
TGI (SK-OV-3): 21.3 µM
CC50 (SK-OV-3; [16]): > 50 µM
GI50 (ACHN): 4.9 µM
TGI (ACHN): 13 µM
CC50 (ACHN; [16]): 31.5 µM
GI50 [11]: 11.3 µM
TGI [11]: 34.5 µM
CC50 [11, 16]: > 50 µM
Papp B→A [12]: 0.062 ×10⁻⁶ cm/s
GI50 (NCI-H23): 5.2 µM
TGI (NCI-H23): 12.6 µM
CC50 (NCI-H23; [16]): 29.7 µM
GI50 ([13]; SF-295): 7.4 µM
TGI ([13]; SF-295): 16.3 µM
CC50 ([13]; SF-295, read-out: LC50 (the source's name)): 35.8 µM
GI50 (KM12): 0.6 µM
TGI (KM12): 8.6 µM
CC50 (KM12; [16]): 28.3 µM
GI50 (HT-29): 1.2 µM
TGI (HT-29): 3.9 µM
CC50 (HT-29; [16]): 12.4 µM
GI50 (U-251): 2.5 µM
TGI (U-251): 7.7 µM
CC50 (U-251; [16]): 20.4 µM
GI50 ([14]; MOLT-4): 0.9 µM
TGI ([14]; MOLT-4): 3.3 µM
CC50 ([14]; MOLT-4, read-out: LC50 (the source's name)): > 50 µM
GI50 (MDA-MB-231): 1.9 µM
TGI (MDA-MB-231): 7.9 µM
CC50 (MDA-MB-231; [16]): 26 µM
GI50 (HCT-15): 2.6 µM
TGI (HCT-15): 9.7 µM
CC50 (HCT-15; [16]): 25.9 µM
GI50 (DU-145): 5.8 µM
TGI (DU-145): 12.7 µM
CC50 (DU-145; [16]): 27.7 µM
GI50 (MDA-MB-435): 0.8 µM
TGI (MDA-MB-435): 6.6 µM
CC50 (MDA-MB-435; [16]): 22 µM
GI50 (HL-60(TB)): 1.2 µM
TGI (HL-60(TB)): 5.1 µM
CC50 (HL-60(TB); [16]): 38.8 µM
GI50 ([15]; COLO 205): 1 µM
TGI ([15]; COLO 205): 2.3 µM
CC50 ([15]; COLO 205, read-out: LC50 (the source's name)): 7.2 µM
GI50 (UACC-62): 5.7 µM
TGI (UACC-62): 13.3 µM
CC50 (UACC-62; [16]): 30.2 µM
